In ChEMBL document CHEMBL1134930, “Novel nucleotide phosphonate analogues with potent antitumor activity” (Bioorg Med Chem Lett, 2002):

How the values were obtained:
NCI-H460 = assay: Compound was evaluated for its in vitro activity in human solid tumor cell line H-460 measured in a [3H]thymidine incorporation assay; type: functional, cell-based; details: NCI-H460, 72 h
How it was run: (§1)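 Cell lines adapted to RPMI medium, exposed to compound for 72 h at 37 °C under 5% CO2. Methyl-[3H]-thymidine (0.5 μCi) added for the final 16 h, then incorporation measured. Antiproliferative IC50 (μM) reported.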

SF-268 = assay: Compound was evaluated for its in vitro activity in human solid tumor cell line SF-268 measured in a [3H]thymidine incorporation assay; type: functional, cell-based; details: SF-268, 72 h; how it was run: as §1
MCF7 = assay: Compound was evaluated for its in vitro activity in human solid tumor cell line MCF-7 measured in a [3H]thymidine incorporation assay; type: functional, cell-based; details: MCF7, 72 h; how it was run: as §1
MRC5 = assay: Cytotoxicity of compound was evaluated against MRC-5 cell line.; type: functional; details: Homo sapiens

Compound	IC50 (NCI-H460) [µM]	IC50 (SF-268) [µM]	IC50 (MCF7) [µM]	CC50 (MRC5) [µg/mL]
Nc1nc(O)c2ncn(C[C@H]3O[C@@H](P(=O)(O)O)C[C@@H]3F)c2n1	44	> 100	> 100	–
Nc1nc(O)c2ncn(C[C@H]3O[C@@H](P(=O)(O)O)[C@H](O)[C@@H]3O)c2n1	> 100	> 100	> 100	–
Nc1nc(NC2CC2)c2ncn(C[C@H]3O[C@@H](P(=O)(O)O)C[C@@H]3O)c2n1	20	28	48	–
Nc1nc(O)c2ncn(C[C@H]3O[C@H](P(=O)(O)O)C[C@@H]3O)c2n1	30	13	53	–
Nc1nc(N)c2ncn(C[C@@H]3CC[C@@H](P(=O)(O)O)O3)c2n1	57	> 100	52	–
N.Nc1nc(O)c2ncn(C[C@@H]3CC[C@@H](P(=O)(O)O)O3)c2n1	64	> 100	> 100	28
Nc1nc(NC2CC2)c2ncn(C[C@@H]3CC[C@@H](P(=O)(O)O)O3)c2n1	> 100	> 100	> 100	–
Nc1nc(O)c2ncn(C[C@@H]3CC[C@H](P(=O)(O)O)O3)c2n1	40	> 100	67	> 10

Compounds with a lower IC50 (NCI-H460), results first:

IC50 (NCI-H460) [µM]	IC50 (SF-268) [µM]	IC50 (MCF7) [µM]	Compound	CC50 (MRC5) [µg/mL]
7.6	2.4	5.6	CO[C@H]1C[C@H](P(=O)(O)O)O[C@@H]1Cn1cnc2c(O)nc(N)nc21	–
0.53	0.14	0.67	Nc1nc(O)c2ncn(C[C@H]3O[C@@H](P(=O)(O)O)C[C@@H]3O)c2n1	–
7.1	44	> 12	Nc1nc(O)c2ncn(C[C@H]3O[C@@H](P(=O)(O)O)C[C@H]3F)c2n1	–
0.71	1.2	1.4	Nc1nc(N)c2ncn(C[C@H]3O[C@@H](P(=O)(O)O)C[C@@H]3O)c2n1	–
